Source: ChEMBL document CHEMBL1130047, “Synthesis, structure, and antiproliferative activity of selenophenfurin, an inosine 5'-monophosphate dehydrogenase inhibitor analogue of selenazofurin” (J Med Chem, 1997)

Legend:
5637 = assay: Compound was tested for antiproliferative activity against 5637, human bladder carcinoma cell line; type: functional, cell-based
Outline: (§1)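 Exponentially growing solid-tumour-derived cells were seeded at 5 × 10⁴ cells/mL and left to adhere for 16 h before drug addition, across a range of concentrations. Growth was expressed as % of untreated controls, and IC50 (concentration reducing cell viability by 50%) was obtained by linear regression.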

CHO-K1 [1] = assay: Compound was tested for antiproliferative activity against CHO-K1, Chinese hamster ovary; type: functional, cell-based; settings: Cricetulus griseus; outline: as §1
CCRF-SB [2] = assay: (§2) Compound was tested for antiproliferative activity against CCRF-SB, human acute B-lymphoblastic leukemia; type: functional, cell-based
Outline: (§3)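 Exponentially growing cells were seeded at 1 × 10⁵ cells/mL in growth medium and exposed to various compound concentrations for 96 h at 37 °C. Viability was read by MTT. Growth at each concentration was taken as % of untreated controls, and IC50 (concentration reducing viability by 50%) was derived by linear regression.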

CCRF-CEM [3] = assay: (§4) Compound was tested for antiproliferative activity against CCRF-CEM, human acute T-lymphoblastic leukemia; type: functional, cell-based; outline: as §3
HT-29 = assay: Compound was tested for antiproliferative activity against HT29, human colon adenocarcinoma; type: functional, cell-based; outline: as §1
HeLa = assay: Compound was tested for antiproliferative activity against HeLa, human cervix carcinoma; type: functional, cell-based; outline: as §1
[4] = biological target: T1, Inosine-5'-monophosphate dehydrogenase (IMPDH) (Homo sapiens) (UniProt P20839+P12268); assay: Compound was tested for its effect on IMPDH (Inosine 5`-monophosphate dehydrogenase) activity in K562 cells; type: functional, cell-based; settings: scale: (nM of XMP formed) hr-1
T1 sequence (P20839 whole entry, looked up, other chains not shown): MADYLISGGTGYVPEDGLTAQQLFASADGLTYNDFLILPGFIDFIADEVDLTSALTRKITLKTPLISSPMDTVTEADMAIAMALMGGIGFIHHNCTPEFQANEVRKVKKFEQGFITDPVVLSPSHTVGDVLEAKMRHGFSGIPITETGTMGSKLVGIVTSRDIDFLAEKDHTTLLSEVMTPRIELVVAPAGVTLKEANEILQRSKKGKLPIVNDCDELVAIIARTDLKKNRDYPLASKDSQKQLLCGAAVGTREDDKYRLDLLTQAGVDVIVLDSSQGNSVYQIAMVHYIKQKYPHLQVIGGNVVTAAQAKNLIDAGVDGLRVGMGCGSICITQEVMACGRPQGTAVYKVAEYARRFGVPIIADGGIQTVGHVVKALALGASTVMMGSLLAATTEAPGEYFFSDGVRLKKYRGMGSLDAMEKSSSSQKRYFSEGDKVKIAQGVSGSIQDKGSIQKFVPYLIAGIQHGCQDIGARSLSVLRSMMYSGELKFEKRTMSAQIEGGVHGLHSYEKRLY
Outline: (§5)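 Log-phase K562 cells (1 × 10⁶ cells/mL) were given 10 µM agent or saline for 2 h at 37 °C. They were then washed and lysed in Tris-HCl pH 7.4/NaCl/MgCl₂/0.5% NP-40/aprotinin, and the 13000g supernatant served as enzyme. The reaction ran 30 min at 37 °C, stopped by heating at 95 °C for 1 min. Radioactivity was trapped in KOH and counted by scintillation, giving nmol XMP/mg protein/h and % inhibition against saline.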

K562 [5] = assay: Compound was tested for its influence on the GDP (guanosine diphosphate) ribonucleotide level in K562 cells; type: functional, Homo sapiens
Outline: (§6)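 K562 cells in culture (1 × 10⁷) were incubated with 10 µM agent or saline for 2 h at 37 °C, then washed with cold saline. Extraction used cold 10% trichloroacetic acid, followed by neutralisation with 0.5 M tri-n-octylamine in freon. Nucleotides were measured by HPLC on a strong anion-exchange (SAX) column, with levels in nmol/g and % of saline control.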

K562 [6] = assay: Compound was tested for its influence on the GMP (guanosine monophosphate) ribonucleotide level in K562 cells; type: functional, Homo sapiens; outline: as §6
K562 [7] = assay: Compound was tested for its influence on the GTP (guanosine triphosphate) ribonucleotide level in K562 cells; type: functional, Homo sapiens; outline: as §6
K562 [8] = assay: Compound was tested for its influence on the IMP (Inosine 5`-monophosphate) ribonucleotide level of K562 cells in culture; type: functional, Homo sapiens; outline: as §6
K562 [9] = assay: (§7) Compound was tested for antiproliferative activity against K562, human erythroid leukemia; type: functional, cell-based; outline: as §3
MOLT-4 [10] = assay: (§8) Compound was tested for antiproliferative activity against MOLT-4, human acute T-lymphoblastic leukemia; type: functional, cell-based; outline: as §3
L1210 [11] = assay: (§9) Compound was tested for antiproliferative activity against L1210, murine lymphocytic leukemia; type: functional, cell-based; settings: Mus musculus; outline: as §3
Raji = assay: Compound was tested for antiproliferative activity against Raji, human Burkitt lymphoma; type: functional, cell-based; outline: as §3
WIL2-NS = assay: Compound was tested for antiproliferative activity against Wil2-NS, human splenic lymphoblastoid cells; type: functional, cell-based; outline: as §3
[12] = biological target: T1, Inosine-5'-monophosphate dehydrogenase (IMPDH) (Homo sapiens); assay: (§10) Compound was tested for its inhibition against IMPDH from human myelogenous leukemia in K562 cells; type: functional, cell-based; settings: concentration not given here; outline: as §5
ACHN = assay: Compound was tested for antiproliferative activity against ACHN, human renal adenocarcinoma; type: functional, cell-based; outline: as §1
CHO-K1 [13] = assay: Compound was tested for antiproliferative activity against CHO-K1, Chinese hamster ovary cells; type: functional, cell-based; settings: Cricetulus griseus
Outline: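 Solid tumor-derived adherent cells seeded at 5 × 10⁴ cells/mL in exponential growth, allowed 16 h to attach before drug addition; viability by MTT method. Growth expressed as percent of untreated controls, IC50 obtained by linear regression.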

CCRF-SB [14] = assay: as §2; type: functional, cell-based; remark: listed apart in the source
Outline: (§11)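 Suspension leukemia/lymphoma cells in exponential growth resuspended at 1 × 10⁵ cells/mL in growth medium with various compound concentrations; viability read by MTT after 96 h at 37 °C. Growth given as percentage of untreated controls; IC50 (concentration reducing viability 50%) from linear regression.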

CCRF-CEM [15] = assay: as §4; type: functional, cell-based; outline: as §11; remark: listed apart in the source
[16] = biological target: T1, Inosine-5'-monophosphate dehydrogenase (IMPDH) (Homo sapiens); assay: Compound was tested for its effect on IMPDH (Inosine 5`-monophosphate dehydrogenase) activity of K562 cells in culture.; type: functional, cell-based; settings: scale: (nM of XMP formed) hr-1
[17] = biological target: T1, Inosine-5'-monophosphate dehydrogenase (IMPDH) (Homo sapiens); assay: Compound was tested for its inhibition against IMPDH from human myelogenous leukemia K562 cells in culture.; type: functional, cell-based; settings: concentration not given here
K562 [18] = assay: Compound was tested for its influence on the IMP (Inosine 5`-monophosphate) ribonucleotide level in K562 cells; type: functional, Homo sapiens
Outline: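 K562 cells (1 × 10⁷) given 10 µM agent or saline for 2 h at 37 °C, washed in cold saline, extracted with cold 10% trichloroacetic acid, neutralized with 0.5 M tri-n-octylamine in freon; IMP measured by strong anion-exchange HPLC, reported as percent of saline control (control in nmol/g).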

K562 [19] = assay: as §7; type: functional, cell-based; outline: as §11; remark: listed apart in the source
L1210 [20] = assay: as §9; type: functional, cell-based; settings: Mus musculus; outline: as §11; remark: listed apart in the source
MOLT-4 [21] = assay: as §8; type: functional, cell-based; outline: as §11; remark: listed apart in the source
[22] = biological target: T1, Inosine-5'-monophosphate dehydrogenase (IMPDH) (Homo sapiens); assay: Compound was tested for its effect on IMPDH (Inosine 5`-monophosphate dehydrogenase) activity in K562 cells in culture.; type: functional, cell-based; settings: scale: (nM of XMP formed) hr-1
[23] = biological target: T1, Inosine-5'-monophosphate dehydrogenase (IMPDH) (Homo sapiens); assay: as §10; type: functional, cell-based; settings: concentration not given here; remark: listed apart in the source

`NC(=O)c1c[se]c([C@@H]2O[C@H](CO)[C@@H](O)[C@H]2O)n1` showed an IC50 5637 of 2.3 µM, an IC50 (CHO-K1 [1]) of 0.6 µM and an IC50 (CCRF-SB [2]) of 1.5 µM. For the same compound, the IC50 (CCRF-CEM [3]) was 1.2 µM, the IC50 (HT-29) was 7.7 µM and the IC50 (HeLa) was 7.9 µM. The IMPDH activity [4] was 1.01, the Control (K562 [5]) was 59% and the Control (K562 [6]) was 0%. For the same compound, the Control (K562 [7]) was 50%, the Control (K562 [8]) was 1043% and the IC50 (K562 [9]) was 0.5 µM. It also gave an IC50 (MOLT-4 [10]) of 0.6 µM, an IC50 (L1210 [11]) of 0.5 µM and an IC50 (Raji) of 1.6 µM. The IC50 (WIL2-NS) was 1.2 µM, the inhibition [12] was 80% and the IC50 (ACHN) was 13.8 µM.
`NC(=O)c1csc([C@@H]2O[C@H](CO)[C@@H](O)[C@H]2O)n1` [TIAZOFURIN] showed an IC50 5637 of 24 µM, an IC50 (CHO-K1 [13]) of 6.4 µM and an IC50 (CCRF-SB [14]) of 7.5 µM. For the same compound, the IC50 (CCRF-CEM [15]) was 10 µM, the IC50 (HT-29) was 100 µM and the IC50 (HeLa) was 100 µM. The IMPDH activity [16] was 2.07, the inhibition [17] was 59% and the Control (K562 [5]) was 89%. It also gave a Control (K562 [6]) of 0%, a Control (K562 [7]) of 55% and a Control (K562 [18]) of 1033%. The IC50 (K562 [19]) was 2.5 µM, the IC50 (L1210 [20]) was 2.9 µM and the IC50 (MOLT-4 [21]) was 5.2 µM. For the same compound, the IC50 (Raji) was 8.2 µM, the IC50 (WIL2-NS) was 5.7 µM and the IC50 (ACHN) was over 100 µM.
In the case of `NC(=O)c1csc([C@@H]2O[C@H](CO)[C@@H](O)[C@H]2O)c1`, the IC50 5637 is reported as 17 µM, the IC50 (CHO-K1 [13]) is reported as 55 µM and the IC50 (CCRF-SB [2]) is reported as 6.4 µM. It also gave an IC50 (CCRF-CEM [15]) of 3.5 µM, an IC50 (HT-29) of 40 µM and an IC50 (HeLa) of 90 µM. The IMPDH activity [22] was 2.62, the inhibition [23] was 52% and the Control (K562 [5]) was 66%. For the same compound, the Control (K562 [6]) was 0%, the Control (K562 [7]) was 60% and the Control (K562 [18]) was 703%. The IC50 (K562 [9]) was 2.3 µM, the IC50 (L1210 [20]) was 1.7 µM and the IC50 (MOLT-4 [21]) was 2.9 µM. The IC50 (Raji) was 8.7 µM, the IC50 (WIL2-NS) was 5.8 µM and the IC50 (ACHN) was 79 µM.
`NC(=O)c1c[se]c([C@@H]2O[C@H](CO)[C@@H](O)[C@H]2O)c1` gave an IC50 5637 of 1.2 µM, an IC50 (CHO-K1 [1]) of 2.9 µM and an IC50 (CCRF-SB [2]) of 0.9 µM. The IC50 (CCRF-CEM [3]) was 0.3 µM, the IC50 (HT-29) was 3.5 µM and the IC50 (HeLa) was 6.4 µM. The IMPDH activity [4] was 1.06, the Control (K562 [5]) was 61% and the Control (K562 [6]) was 0%. The Control (K562 [7]) was 42%, the Control (K562 [18]) was 1464% and the IC50 (K562 [9]) was 0.45 µM. For the same compound, the IC50 (MOLT-4 [10]) was 0.3 µM, the IC50 (L1210 [11]) was 0.3 µM and the IC50 (Raji) was 0.9 µM. For the same compound, the IC50 (WIL2-NS) was 0.7 µM, the inhibition [12] was 76% and the IC50 (ACHN) was 9.9 µM.
